# Source: the RNAGym collection of RNA variant scans (doi:10.1126/science.aae0568)
# This sample holds only a part of the variants without activity.
# B1: tRNA (parent)
# chain: GUUCCGUUGGCGUAAUGGUAACGCGUCUCCCUCCUAAGGAGAAGACUGCGGGUUCGAGUCCCGUACGGAACG
# Variants of: B1
# Assay: yeast fitness relative to wild type (ratio to wild type); higher = fitter; tRNA-Arg(CCU), competitive growth, 37 C, YPD
# Summary of the method: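 For this measurement, the tRNA-Arg(CCU) gene was varied by chemical synthesis at a 3% per-site mutation rate across 69 sites, and each variant was placed at the native genomic locus in Saccharomyces cerevisiae. The pooled strains went through a 24-hour competition in YPD at 37°C in six parallel replicates, with amplicons from start and end populations read by 100-nucleotide paired-end sequencing. Darwinian fitness relative to wild type followed from the change in each genotype's frequency. Genotypes needed ≥ 100 starting reads, and estimates < 0.5 were set to 0.5.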
row,Variant,yeast fitness
1,GUUCGGUUGGCGUUAUGAUAUCGCGUCUCCCUCCUAAGGAGGAGACUGCGGGUUCGAGUCCUGUCCGGAACG,≤ 0.5
2,GUUCCGUUGGGGUAAUGGUAACGCGUCUCCCGCCUAAGGAGAAGACUGCGGGUACGAGACCCGUACAGAACG,≤ 0.5
3,GUUCCGCUGGCGUAAUGGUAACGCGUCUCCCUCCUAAGGAGAAGACUGAGGGUUCGAGUCCUGUACGGAUCG,≤ 0.5
4,GUUCCGUUGGCGUUAUGAUAACGCGUCUCCCUCCUAAGGAGAAGACUGCGGGUUCGAGUCCCGUACGGAACG,≤ 0.5
5,GUUCCGUUGCCGUAAUGGUAACGCGUCUCGCUCCUAAGGAGAAGAUUGCGGGUUCGAGUCCCGUACGGAACG,≤ 0.5
6,GUUCAGUUGGCGUACUGGUAACGCGUCUACCUCCUAAGAAGAAGACUGCGGGUUCGAGUGCCGUACGGAGCG,≤ 0.5
7,GUUCCGUUGGGGUAAUGGUAAUGCGUCUCCCUCCUCAGGAGAAGACUGCGGCUUCGAGUCCCGUAUGGAACG,≤ 0.5
8,GUUAGGUUGGCGUAAUGGUAACGCGUCUCCCUCCUAAGGAGAAGACUGCGGGAUCGAGUCCCGUACGGAACG,≤ 0.5
9,GUUCCGUUGGCGCAAUGGUAACGCGUCUCCCUCCUAAGGAGAAGACUGGGGGUUCGAGUCGCGUACGGAACG,≤ 0.5
10,GUUCCGUUGGCGUAAUGGUAAGGCGUCCCCCUCCUAAGGAGAAGACAGCGGGUUCGAGUCCCGUACGGAACG,≤ 0.5
11,GUUCCGUAGGCGUAAUGGUAACGCGUCUCCCUCCUAAGGAGAAGACUGCGGGUUUGAGUCCCGUACGAAACG,0.578
12,GUUCCGUUGGCGUAAUGGUAACGCGUCUCCCUCCUAAGGCGAAGACUGCGGGUUCGAGUACCGUAUGGAACG,≤ 0.5
13,GUUCCGUUGGCGUAAUGGUAACGCGUCUCCCUCCUAAGGACGAGACUGCGAGUUCGAGUCCCGUACGGAACG,0.538
14,GUUCCGUUGGCGUAAUGGUAACGCGUCUCACUCCUAAGGAGAAGAAUGCGGGUUCGAGUCCCGUACGGAACG,1
15,GUUCCGUUGGCGUAAUGGUAACGCGUCUCCCUCCCACGGAGAAGACUGCGGGUUCGAGUCCCGUACGCACCG,0.913
16,GUUCCGUUGGCGACAUGGUAAAGCGUCUCCCUCCUAAGGAGAAGACUGCGGGUUCGAGUCCCGUACGGAACG,≤ 0.5
17,GUUCCAUUGGCGUAAUGGUAACGCGUCUCCCUCCUAAGCAGAAGACUGCGGGUUCGAGUCCCAUACGGAACG,≤ 0.5
18,GUUCCGUUGGCGUAAUCGUAACGCGUCUCCCUCCUAAGGAAAAGACUGCGGGUUCGAGUCCCGUACGGAACG,0.615
19,GUUCCGAUGGCGUACUGGUAACGCGUAUCCCUCCUAAGGAGAAGACCGCGGGUUCGAGUCCCGUACGGAACG,≤ 0.5
20,GUUCUGUUGGCGUAAUGGUAGCGCGUCCCCCUCCUGAGGAGAAGACUGCGGGUUAGAGUCCCGUACGGAACG,≤ 0.5
21,GUUCCGUUGGGGUAAUGGUAACGCGUCUCCCUCCUUAGGCGAAGACUGCGGGUUCGAGUCCCGUACGGAACG,0.612
22,GUUCCGUUGGCGUAAUGGUAAGGCGUCUCCUUCCUAAGGAGAAGACUGCGGGUUCGAGUCGCGUACGGAACG,0.614
23,GUUCCGUUGGCGUAAUGGUAAUGCGUCUCCCUCCUAAGGAGAAGAGUGAGGGUUCGAGUACCGUACGGACCG,≤ 0.5
24,GUUCCAUUGGCGUAAUGGUAACGCGUCUCCCUCCUAAGGAGAAGACUGCGGGUUCGAGCCCCGUACGAAACG,0.567
25,GUACAGUUGGCGUAAUGGUAACGCGUCUCCCUCCUAAGGAGAAGCCUGCCGGUUCGAGUCCCGCACGGAACG,0.54

row,Variant,yeast fitness
1,GUUACGUUGGCGUGAUGGUAACGCGUCUCCCUCCUAAGGAGAAGACUGCGGGUUCGAGUCCCGAACGGACCG,≤ 0.5
2,GUUCCGUUGGCGGAACGGUAACGCGUCUCCCUCCUAAGGAGAAGACUGCGGGUUCGAGUCCCCUACGGAACG,≤ 0.5
3,GUUCCGUUGGCGUAAUGGUAACGCGUUUCCCUCCCAAGGAGAAGACUGCGGGUUCGAGUCCCGUACGGAACG,0.754
4,GUGCCGUUGGCGUAAUCCUAAAGCGUCUCCCUCCUAAGGAGAAGACUGCGGGUUCGAGUACCGUAUGGAACG,≤ 0.5
5,GUUCCGUUGGCGUAAUGGUAACGCGUCUCCCUCCUAAGGAGAAGUCUGCGGGUUCGAGUCCCGUCCGAAACG,0.567
6,GUUCCGUUGGCGUAAUGGUAAUGCGUCUCCCUCCUAAGGAGAAGACUGCGGGUUCGAGUCCCGUGCGCAACG,0.534
7,GUCCCGUUGGCGUAAUGGUAACGCGUCUCCCUCCUAAGGAGAAGACUGCGGGUUCGAGUCCUGUACGGAACG,0.904
8,GUUCCGUUGGUGUAAUGGUAACGCGUCUCUCUCCUAAGGAGAAGACUGCGGCUUCGAGUCCCGUACGGAACG,≤ 0.5
9,GUUCCGUUGGCGUAGUGGUAACGAGUCUCCCUCCUAAGGAGAAGACUGCGGGUUCGAGUCCCGUAUGGAACG,≤ 0.5
10,GUUCCGUUGGCGUAAUGGUAACGCGUCUCUUUCAUAAGGAGAAGACUGCGGGUUCGAGUCCCGUACGGAACG,0.601
11,GUUCCGUUGGCGUAAUGGUAACGCGUCUCCCACCUAAGGAGAAGACUGCGGGUUCGUGUCCCGUACGGAACG,0.558
12,GUUCCGUUGGCGUAAUGGUAACGCGUCUCCCUGCUAAGGAGAAGACUGCGGGUUGGAGUCCCGUACAGAACG,≤ 0.5
13,GAUCCGUUGGCGUAAUGGUAACGCGUCUCCCUCCUAAGGAGAAGACGGAGGGUUCGAGUUCCGUCCGGAACG,≤ 0.5
14,GUUGCGUUGGCGUAACGGUAACGCGUCUCCUUCCUAAGGAGGAGACUGCGGGUUCGAGUCCCGUACGGAACG,≤ 0.5
15,GUUCCGUUGGCGUAAUGGUAACGCGUCUCCCUCCUAAGGAGAUGACUGCGGGUUCGAGUCCCCUACGGAUCG,0.54
16,GUUCCGUUCGCGUAAUGGUAACGCGUCUCCCUCCUAAGGAGAAGACGGAGGGUUCGAGUCCCGUACGGUACG,≤ 0.5
17,GUUCCGUUGGCGUAAUGGUAACGGGUAUCCCCCCUAAGGAGAAGACUGCGGGUUCGAGUCCCGAACGGAACG,≤ 0.5
18,GUUCCCUUGGCGUAAUGGUAACGCGUCUCCCUCCUAAGGAGCAGACUGUGGGUUUGAGUCCCGUACGGAACG,0.578
19,GUUUCGUUGGCGUAAUGGUAACGCGUCUCCCUCCUAAGGGGAAGACUGCGGGUUCGAGUCCCGUACGGAACG,0.997
20,GUUCCGUUGGCGUACUGGUAAGGCGUCUCCCUCCUAAGGAGACGACUGCGGCUUCGAGUCCCGUACGGAACG,≤ 0.5
21,GUUCCGUUGGCGUAAUGGUUCCGCGUCUCCCUCCUAAGGAGAAGACUGCGGGUUCGAGUCCCGUACAGAACG,≤ 0.5
22,GUUCCAUUGGCGUAAUGGUUACGCGUCUCCCUCCUAAGGAGAAGACUGCGGGUUCGAGUCCUGUGCGGAACG,≤ 0.5
23,GUUCCGUUGGCGUAAUGGUAAUGCGUCUCCCUCCUAAGGAGAAGACUGCGGCUUCGAGUCCCGUACGAAACG,≤ 0.5
24,GUUCCGUUGGCGCAAUGGUAACGCGUCUGCCUCCUAAGGAGAAGACUGCGGGUUCGAGUCCCGUUCGGAUCG,0.588
25,GCUCCGUUGGCGUAAUGGUAACGCGUCUCCCUCCUAAGGUGCAGACUGCGGGUUCGAGUCCCGUAUGGAACG,≤ 0.5

row,Variant,yeast fitness
1,GUGCGGUUGACGUAAUGGUAACGCGUCUCGGUCCUAAGGAGAAGACUGAGGGUUCGAGUUCCGUACAGAACG,≤ 0.5
2,GUACCCUUGGCGUAAUGGUAACGCGUCUCCCUCCUAAGGAGAAGACUGCGGGUUCGAGUCCCGUACGGAACG,0.662
3,GUUGCGUGGGCGUAAUGGUAACGCGUGUCCCUCCUAAGGAGAAGACUGCGGGUUCGAGUCCCGUACGGAACG,0.567
4,GGUCGGUUGGCGUAAUGGUAACGCGUCUCCCUCGUAAGGAGAAGACUGGGGGUUCGAGUCCCGUACGGAACG,0.505
5,GUUCCGUUGGUGUAAUGGUAACGCGUCUCCCUCCUACGGAGGUGACUGCGGGUUCGAGUCCAGUACGGAACG,≤ 0.5
6,GUUCCGUUGGCGUAAUGGUAACGCGUCUCCCUCCUUAGGAGAAGACUGCGGGUUUAAGUCCCGUACGGAACG,0.864
7,GUUUCGUUGGAAUAAUGGUAACGCGUCCCCCUCCUAAGGAGAACACUGCGGGUUCGAGUCCCGUACGGAACG,≤ 0.5
8,GUUCCGUUGGCGUAAUGGUAACGCGUCUCCGUCCUUAGGAGAAGACUGCGGGUUCGAGUCCCGUACGGAACG,0.615
9,GAUCCGUUGGCGUAAUGGUAACGCGUCUCCCCCCCGAGGAGAAGACUGCGGGUUCGAGUCCCGUACGGAACG,≤ 0.5
10,GUUCCGUUGGUGUAAUGGUAACGCGUCUCCCUGCUAUGGAGAAGACUGCGGGUUCGAGUCCCGUACGGAACG,≤ 0.5
11,GUUCCGUUGGCGUAAUGGUAACCCGUCUCCCUGCUAAGGAGUAGACUGCGGGUUCGAGUCCCGUACGGAACG,0.556
12,GUUCCAUUGGCGUAAUGGUAACGCGUCUACCUCCUAAGGAGAAGACUGCGGGUUCGAGUCCCGUACGGAACG,0.647
13,GUUCCGUUGGCGUAAUGGUAAGGCGUCUACCUCCUAAGGAGAAGUCUGCGGGUUCGAGUCCCGUACGGAACG,0.615
14,GUUCCGUUGGCGUAAUGGUAACGCGUCUCCCUCCUAAGGAGAAGACUACGGGUGCGAGUCCCGUACGGAACG,0.686
15,GUUCGGUUGGCGUAAUGGUAACGCGUCUCCCUCCUAAGGAGAAGAUUGCGGGUUCGAGUCCCGUACAGAACG,0.683
16,GUUUCGUUGGCGUAUAGGUAACCCGUCUCCCUCCUAAGGAGAAGACUGCGGGUUCGUGUCCCGUACGGUACG,≤ 0.5
17,GUUCCGUCGGCGUAAUGGUAACGCGUCUACCUCCUAAGGAGAAGACUGCGGGUACGAGUCCCGUACGGAACG,≤ 0.5
18,GAACCGUUGGCGUAACGGUAACGUGUCUCCCUCCUAAGGAGAAGACUGCGGGUUCGAGUCCUGUACGGAACG,0.629
19,GUUCGGUUGGCGUAAUAAUAACGCGUCUCCCUCCUAAGGAGAAGACUGCGGGUUCGAGUCCCGUACGGAACG,0.553
20,GUUCCGUUGGCGUAAUGGUAACGCGUCUCCCUCCUAAGGAGAAGAUUGCGGGUUCGAGUCCCGUCCGGAACG,0.997
21,GUUCCGUUGGCGUAAUGGUGACGCGUCUCCCUCCUAAGGAGAAGACUGCGGGCUCCAGUCCCGUACGGAACG,≤ 0.5
22,GUUCCGUUGGCGUAAUGGUAACGCGUCUCUCUCCUAAGGUGAAGACUGCGGGUUCGAGUCCCGUACGGACCG,0.56
23,GUUCCGUUGGCGGUAAUGUAACGCGUCUCCCUCCUAAGGAGAAGACUGCGGGUUCGAGUCCCGUACGGAACG,≤ 0.5
24,GUUCCGUUGGCGUAAUGGUAGCGCGUCUCCCUCCUAAGGAGAAGAAUGCGGGUUCGAGUCCCGUACGGAACG,1.01
25,GUUCCGUUGGCGUAAUGGUAAUGCGUCUCCGUCCUAAGGAGAAGACUGCGGGUUCGAGUCCCGAAAGGAACG,≤ 0.5
